Activity calls are given as the source filed them.
Tests used:
Assay type in all cases: functional, organism-based
Bacillus anthracis = test: Antibacterial activity against Bacillus anthracis at 1mM by almar blue dye reduction assay
Bacillus cereus = test: Antibacterial activity against Bacillus cereus at 1 mM by almar blue dye reduction assay
How it was run: (§1)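 Single-point primary screen at 1 mM using Alamar Blue dye reduction as the growth read-out.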

Bacillus subtilis = test: Antibacterial activity against Bacillus subtilis at 1 mM by almar blue dye reduction assay; how it was run: as §1
Staphylococcus aureus = test: Antibacterial activity against Staphylococcus aureus at 1 mM by almar blue dye reduction assay; how it was run: as §1
Escherichia coli = test: Antibacterial activity against Escherichia coli at 1 mM by almar blue dye reduction assay; how it was run: as §1
Pseudomonas aeruginosa = test: Antibacterial activity against Pseudomonas aeruginosa at 1 mM by almar blue dye reduction assay; how it was run: as §1
Candida albicans = test: Antifungal activity against Candida albicans at 1 mM by almar blue dye reduction assay; how it was run: as §1
Cryptococcus neoformans = test: Antifungal activity against Cryptococcus neoformans at 1 mM by almar blue dye reduction assay; how it was run: as §1
Saccharomyces cerevisiae = test: Antifungal activity against Saccharomyces cerevisiae at 1 mM by almar blue dye reduction assay; how it was run: as §1

Measured: Activity

CC(C)NC(=O)[C@H](C)[C@H]1CC[C@@H](C[C@@H](C)n2cc(C#Cc3ccccn3)nn2)O1
inactive: all assays above

C[C@H](C[C@@H]1CC[C@H]([C@@H](C)C(=O)N2CCN(CC3CCCO3)CC2)O1)n1cc(C#CCN2CCOCC2)nn1 (stereo partly drawn)
inactive: all assays above

C[C@H](C[C@@H]1CC[C@H]([C@@H](C)C(=O)N(C)Cc2ccccc2)O1)n1cc(C#Cc2ccc(Oc3ccccc3)cc2)nn1
inactive: all assays above

CCN(CC)C(=O)[C@H](C)[C@H]1CC[C@@H](C[C@@H](C)n2cc(C#Cc3ccccn3)nn2)O1
inactive: all assays above

C[C@H](C[C@@H]1CC[C@H]([C@@H](C)C(=O)N(C)Cc2ccccc2)O1)n1cc(C#Cc2ccc(C(F)(F)F)cc2)nn1
inactive: all assays above

C[C@H](C[C@@H]1CC[C@H]([C@@H](C)C(=O)N(C)Cc2ccccc2)O1)n1cc(C#CCOc2ccccc2)nn1
inactive: all assays above

C[C@H](C[C@@H]1CC[C@H]([C@@H](C)C(=O)N2CCCC2)O1)n1cc(C#Cc2ccccc2[N+](=O)[O-])nn1
inactive: all assays above

C[C@H](C[C@@H]1CC[C@H]([C@@H](C)C(=O)N2CCCC2)O1)n1cc(C#Cc2ccccn2)nn1
inactive: all assays above

CCN(CC)C(=O)[C@H](C)[C@H]1CC[C@@H](C[C@@H](C)n2cc(C#Cc3cccc4ccccc34)nn2)O1
inactive: all assays above

CCN(CC)C(=O)[C@H](C)[C@H]1CC[C@@H](C[C@@H](C)n2cc(C#CCOc3ccccc3)nn2)O1
inactive: all assays above

C[C@H](C[C@@H]1CC[C@H]([C@@H](C)C(=O)N2CCCC2)O1)n1cc(C#CCOc2ccc(Br)cc2)nn1
inactive: all assays above

C[C@H](CC1CCC([C@@H](C)C(=O)N(C)Cc2ccccc2)O1)n1cc(C#CCNC(=O)OCc2ccccc2)nn1 (single isomer, unassigned)
inactive: all assays above

CC(C)NC(=O)[C@H](C)[C@H]1CC[C@@H](C[C@@H](C)n2cc(C#CCOc3ccccc3)nn2)O1
inactive: all assays above

C[C@H](CC1CCC([C@@H](C)C(=O)N2CCCC2)O1)n1cc(C#CCNC(=O)OCc2ccccc2)nn1 (single isomer, unassigned)
inactive: all assays above

CCN(CC)C(=O)[C@H](C)[C@H]1CC[C@@H](C[C@@H](C)n2cc(C#Cc3ccccc3[N+](=O)[O-])nn2)O1
inactive: all assays above

C[C@H](CC1CCC([C@@H](C)C(=O)N2CCN(CC3CCCO3)CC2)O1)n1cc(C#CCNC(=O)OCc2ccccc2)nn1 (single isomer, unassigned)
inactive: all assays above

CC(C)NC(=O)[C@H](C)[C@H]1CC[C@@H](C[C@@H](C)n2cc(C#CCCCC#N)nn2)O1
inactive: all assays above
